Tested on: Fibroblast
Assay: Multiplex assay against human fibroblast
Assay type: toxicity, cell-based
Summary of the method: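 With compound added, live cells were imaged on a CQ1 microscope at 37°C and 5% CO2; staining with Hoechst33342, BioTracker Green Microtubule Cytoskeleton Dye, MitoTracker Red and Annexin V Alexa Fluor 680 had been done at seeding. The CellPathfinder machine-learning gating scheme split cells into Hoechst high-intensity objects or normal cells, normal cells into healthy, pyknosed or fragmented nuclei, and pyknosed cells into mitotic or apoptotic. The tubulin, mitochondrial-mass and membrane-permeability phenotypes are per cents of healthy-nucleus cells.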

[1] = 12 h, 1 µM, compound concentration 1 uM, replicate 1
[2] = 12 h, 1 µM, compound concentration 1 uM, replicate 2
[3] = 12 h, 10 µM, compound concentration 10 uM, replicate 1
[4] = 12 h, 10 µM, compound concentration 10 uM, replicate 2
[5] = 24 h, 1 µM, compound concentration 1 uM, replicate 1
[6] = 24 h, 1 µM, compound concentration 1 uM, replicate 2
[7] = 24 h, 10 µM, compound concentration 10 uM, replicate 1
[8] = 24 h, 10 µM, compound concentration 10 uM, replicate 2
[9] = 48 h, 1 µM, compound concentration 1 uM, replicate 1
[10] = 48 h, 1 µM, compound concentration 1 uM, replicate 2
[11] = 48 h, 10 µM, compound concentration 10 uM, replicate 1
[12] = 48 h, 10 µM, compound concentration 10 uM, replicate 2

COc1cc(NC(=O)CCN2CCC(OC(=O)Nc3ccccc3-c3ccccc3)CC2)c(Cl)cc1CNC[C@H](O)c1ccc(O)c2[nH]c(=O)ccc12 [BATEFENTEROL]
Population Apoptotic (%) [1]: 53% | Population Fragmented Nuclei (%) [1]: 25% | Population Healthy Nuclei (%) [1]: 58% | Population Hoechst High Intensity Objects (%) [1]: 2% | Population Membrane Permeable-Phenotype (%) [1]: 0% | Population Mitochondria Different-Phenotype (%) [1]: 13% | Population Mitotic Cells (%) [1]: 46% | Population Normal (%) [1]: 97% | Population Pyknosed Nuclei (%) [1]: 15% | Population Tubulin-Different-Phenotype (%) [1]: 42% | Total Cell Count [1]: 181 | Population Apoptotic (%) [2]: 37% | Population Healthy Nuclei (%) [2]: 54% | Population Hoechst High Intensity Objects (%) [2]: 3% | Population Membrane Permeable-Phenotype (%) [2]: 3% | Population Mitochondria Different-Phenotype (%) [2]: 7% | Population Mitotic Cells (%) [2]: 62% | Population Normal (%) [2]: 96% | Population Pyknosed Nuclei (%) [2]: 20% | Population Tubulin-Different-Phenotype (%) [2]: 50% | Total Cell Count [2]: 124 | Population Apoptotic (%) [3]: 46% | Population Fragmented Nuclei (%) [3]: 24% | Population Healthy Nuclei (%) [3]: 59% | Population Hoechst High Intensity Objects (%) [3]: 2% | Population Membrane Permeable-Phenotype (%) [3]: 0% | Population Mitochondria Different-Phenotype (%) [3]: 22% | Population Mitotic Cells (%) [3]: 53% | Population Normal (%) [3]: 97% | Population Pyknosed Nuclei (%) [3]: 16% | Population Tubulin-Different-Phenotype (%) [3]: 63% | Total Cell Count [3]: 199 | Population Apoptotic (%) [4]: 41% | Population Fragmented Nuclei (%) [4]: 44% | Population Healthy Nuclei (%) [4]: 41% | Population Membrane Permeable-Phenotype (%) [4]: 1% | Population Mitochondria Different-Phenotype (%) [4]: 23% | Population Mitotic Cells (%) [4]: 58% | Population Pyknosed Nuclei (%) [4]: 13% | Population Tubulin-Different-Phenotype (%) [4]: 84% | Total Cell Count [4]: 128 | Population Apoptotic (%) [5]: 55% | Population Fragmented Nuclei (%) [5]: 21% | Population Healthy Nuclei (%) [5]: 62% | Population Hoechst High Intensity Objects (%) [5]: 1% | Population Membrane Permeable-Phenotype (%) [5]: 0% | Population Mitochondria Different-Phenotype (%) [5]: 7% | Population Mitotic Cells (%) [5]: 44% | Population Normal (%) [5]: 98% | Population Pyknosed Nuclei (%) [5]: 15% | Population Tubulin-Different-Phenotype (%) [5]: 39% | Total Cell Count [5]: 174 | Population Apoptotic (%) [6]: 50% | Population Fragmented Nuclei (%) [6]: 26% | Population Healthy Nuclei (%) [6]: 59% | Population Hoechst High Intensity Objects (%) [6]: 2% | Population Membrane Permeable-Phenotype (%) [6]: 3% | Population Mitochondria Different-Phenotype (%) [6]: 10% | Population Mitotic Cells (%) [6]: 50% | Population Normal (%) [6]: 97% | Population Pyknosed Nuclei (%) [6]: 14% | Population Tubulin-Different-Phenotype (%) [6]: 57% | Total Cell Count [6]: 131 | Population Apoptotic (%) [7]: 51% | Population Fragmented Nuclei (%) [7]: 35% | Population Healthy Nuclei (%) [7]: 53% | Population Hoechst High Intensity Objects (%) [7]: 0% | Population Membrane Permeable-Phenotype (%) [7]: 0% | Population Mitochondria Different-Phenotype (%) [7]: 34% | Population Mitotic Cells (%) [7]: 48% | Population Normal (%) [7]: 99% | Population Pyknosed Nuclei (%) [7]: 11% | Population Tubulin-Different-Phenotype (%) [7]: 63% | Total Cell Count [7]: 247 | Population Apoptotic (%) [8]: 81% | Population Fragmented Nuclei (%) [8]: 46% | Population Healthy Nuclei (%) [8]: 45% | Population Hoechst High Intensity Objects (%) [8]: 1% | Population Membrane Permeable-Phenotype (%) [8]: 1% | Population Mitochondria Different-Phenotype (%) [8]: 14% | Population Mitotic Cells (%) [8]: 18% | Population Normal (%) [8]: 98% | Population Pyknosed Nuclei (%) [8]: 8% | Population Tubulin-Different-Phenotype (%) [8]: 80% | Total Cell Count [8]: 136 | Population Apoptotic (%) [9]: 62% | Population Fragmented Nuclei (%) [9]: 23% | Population Healthy Nuclei (%) [9]: 54% | Population Hoechst High Intensity Objects (%) [9]: 3% | Population Membrane Permeable-Phenotype (%) [9]: 0% | Population Mitochondria Different-Phenotype (%) [9]: 18% | Population Mitotic Cells (%) [9]: 37% | Population Normal (%) [9]: 96% | Population Pyknosed Nuclei (%) [9]: 22% | Population Tubulin-Different-Phenotype (%) [9]: 53% | Total Cell Count [9]: 185 | Population Apoptotic (%) [10]: 66% | Population Fragmented Nuclei (%) [10]: 29% | Population Healthy Nuclei (%) [10]: 56% | Population Membrane Permeable-Phenotype (%) [10]: 4% | Population Mitochondria Different-Phenotype (%) [10]: 14% | Population Mitotic Cells (%) [10]: 33% | Population Pyknosed Nuclei (%) [10]: 14% | Population Tubulin-Different-Phenotype (%) [10]: 70% | Total Cell Count [10]: 130 | Population Apoptotic (%) [11]: 74% | Population Fragmented Nuclei (%) [11]: 22% | Population Healthy Nuclei (%) [11]: 54% | Population Hoechst High Intensity Objects (%) [11]: 1% | Population Membrane Permeable-Phenotype (%) [11]: 0% | Population Mitochondria Different-Phenotype (%) [11]: 45% | Population Mitotic Cells (%) [11]: 25% | Population Normal (%) [11]: 98% | Population Pyknosed Nuclei (%) [11]: 22% | Population Tubulin-Different-Phenotype (%) [11]: 77% | Total Cell Count [11]: 213 | Population Apoptotic (%) [12]: 88% | Population Fragmented Nuclei (%) [12]: 45% | Population Healthy Nuclei (%) [12]: 48% | Population Hoechst High Intensity Objects (%) [12]: 0% | Population Membrane Permeable-Phenotype (%) [12]: 1% | Population Mitochondria Different-Phenotype (%) [12]: 15% | Population Mitotic Cells (%) [12]: 11% | Population Normal (%) [12]: 99% | Population Pyknosed Nuclei (%) [12]: 6% | Population Tubulin-Different-Phenotype (%) [12]: 76% | Total Cell Count [12]: 144
